Measurements taken from ChEMBL document CHEMBL1137899, “Glycosylated dihydrochalcones as potent and selective sodium glucose co-transporter 2 (SGLT2) inhibitors” (Bioorg Med Chem Lett, 2004).
pKi: −log10 of the molar value.

Key:
[1] = target: T1, Sodium/glucose cotransporter 2 (Homo sapiens, UniProt P31639); test: In vitro inhibition of Na-dependent [14C]AMG uptake in CHO-K1 cells expressing human sodium glucose co-transporter 2; assay type: functional, cell-based
T1 sequence (P31639 whole entry): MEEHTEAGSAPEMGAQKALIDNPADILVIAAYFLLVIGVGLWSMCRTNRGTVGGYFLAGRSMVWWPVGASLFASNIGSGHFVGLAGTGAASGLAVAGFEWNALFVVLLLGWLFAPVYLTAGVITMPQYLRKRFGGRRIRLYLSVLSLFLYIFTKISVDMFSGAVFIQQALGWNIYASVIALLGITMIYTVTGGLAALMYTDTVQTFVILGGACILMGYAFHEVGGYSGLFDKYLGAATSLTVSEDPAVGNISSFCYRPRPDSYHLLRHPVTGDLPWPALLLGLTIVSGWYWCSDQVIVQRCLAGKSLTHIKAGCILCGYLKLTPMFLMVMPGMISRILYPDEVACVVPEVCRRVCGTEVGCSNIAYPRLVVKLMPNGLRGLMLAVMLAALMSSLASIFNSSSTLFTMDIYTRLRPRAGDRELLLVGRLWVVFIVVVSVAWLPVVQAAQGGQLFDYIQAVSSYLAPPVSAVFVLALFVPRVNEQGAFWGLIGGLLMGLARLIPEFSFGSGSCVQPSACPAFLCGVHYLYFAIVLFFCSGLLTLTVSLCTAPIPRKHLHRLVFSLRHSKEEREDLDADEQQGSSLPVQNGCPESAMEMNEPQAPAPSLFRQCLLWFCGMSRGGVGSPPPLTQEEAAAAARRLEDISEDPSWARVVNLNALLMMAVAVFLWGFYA
How it was run: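 CHO-K1 cells overexpressing human SGLT2 pre-treated with compound for 15 min with or without NaCl, then labelled with 14C-alpha-methylglucopyranoside (AMG, nonmetabolizable glucose analogue); sodium-dependent uptake of label measured.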

[2] = Metabolic half-life as a measure of human liver microsomal stability was determined at 5 uM; assay type: ADME; details: liver microsomes
[3] = (§1) In vivo ability to induce urinary glucose excretion in male Zucker Diabetic Fatty (ZDF) rats at 3 mg/kg i.v. dose; assay type: ADME, organism-based, Urine; parameters: dose 3 mg/kg, route intravenous; details: rat, iv
How it was run: (§2)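 Male ZDF rats, 7–8 weeks, fasted 12 h; compound or vehicle (10% Solutol) given i.v. at 2 mL/kg. Oral glucose challenge (4 mL/kg of 50% solution) 1 h later, rats then placed in metabolism cages with free water access; urine collected for 4 h, glucose quantified with Trinder reagent.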

Rattus norvegicus = test: as §1; assay type: functional, Urine; details: route intravenous; how it was run: as §2

pKi [1] | SMILES | also measured
7.15 | O=C(CCc1ccc2ccccc2c1)c1c(O)cc(F)cc1O[C@@H]1O[C@H](CO)[C@@H](O)[C@H](O)[C@H]1O | 
6.82 | CC(C)c1cc(O)c(C(=O)CCc2ccc3ccccc3c2)c(O[C@@H]2O[C@H](CO)[C@@H](O)[C@H](O)[C@H]2O)c1 | 
8.40 | Cc1cc(O)c(C(=O)CCc2ccc3occc3c2)c(O[C@@H]2O[C@H](CO)[C@@H](O)[C@H](O)[C@H]2O)c1 | half-life at 5 µM [2]: 24 min; Excreted glucose [3]: 1189 mg
7.15 | Cc1cc(O)c(C(=O)CCc2ccsc2)c(O[C@@H]2O[C@H](CO)[C@@H](O)[C@H](O)[C@H]2O)c1 | 
8.00 | CCc1cc(O)c(C(=O)CCc2ccc3ccccc3c2)c(O[C@@H]2O[C@H](CO)[C@@H](O)[C@H](O)[C@H]2O)c1 | 
6.64 | Cc1cc(O)c(C(=O)CCc2ccoc2)c(O[C@@H]2O[C@H](CO)[C@@H](O)[C@H](O)[C@H]2O)c1 | 
7.52 | O=C(CCc1ccc2ccccc2c1)c1c(O)cc(Cl)cc1O[C@@H]1O[C@H](CO)[C@@H](O)[C@H](O)[C@H]1O | 
7.70 | O=C(CCc1ccc2c(c1)OCCO2)c1c(O)cc(Cl)cc1O[C@@H]1O[C@H](CO)[C@@H](O)[C@H](O)[C@H]1O | 
8.05 | Cc1cc(O)c(C(=O)CCc2ccc3c(c2)OCCO3)c(O[C@@H]2O[C@H](CO)[C@@H](O)[C@H](O)[C@H]2O)c1 | Excreted glucose (Rattus norvegicus): 608 mg; half-life at 5 µM [2]: > 45 min
8.00 | CCOc1ccc(CCC(=O)c2c(O)cc(C)cc2O[C@@H]2O[C@H](CO)[C@@H](O)[C@H](O)[C@H]2O)cc1 | half-life at 5 µM [2]: > 45 min
8.00 | Cc1cc(O)c(C(=O)CCc2ccc3ccccc3c2)c(O[C@@H]2O[C@H](CO)[C@@H](O)[C@H](O)[C@H]2O)c1 | 
6.28 | Cc1cc(N)c(C(=O)CCc2ccc3ccccc3c2)c(O[C@@H]2O[C@H](CO)[C@@H](O)[C@H](O)[C@H]2O)c1 | 
7.10 | CCOc1ccc(CCC(=O)c2c(O)cc(Cl)cc2O[C@@H]2O[C@H](CO)[C@@H](O)[C@H](O)[C@H]2O)cc1 | 

The remaining lines, values behind:

SMILES | pKi [1] | also measured
CCOc1ccc(CCC(=O)c2c(O)cc(CC)cc2O[C@@H]2O[C@H](CO)[C@@H](O)[C@H](O)[C@H]2O)cc1 | 7.52 | half-life at 5 µM [2]: > 45 min
Cc1cc(N)c(C(=O)CCc2ccc3c(c2)OCCO3)c(O[C@@H]2O[C@H](CO)[C@@H](O)[C@H](O)[C@H]2O)c1 | 6.54 | 
CCOc1ccc(CCC(=O)c2c(O)cc(C(C)C)cc2O[C@@H]2O[C@H](CO)[C@@H](O)[C@H](O)[C@H]2O)cc1 | 6.96 | 
Cc1cc(O)c(C(=O)CCC2CCCCC2)c(O[C@@H]2O[C@H](CO)[C@@H](O)[C@H](O)[C@H]2O)c1 | 7.40 | 
CCc1cc(O)c(C(=O)CCc2ccc3c(c2)OCCO3)c(O[C@@H]2O[C@H](CO)[C@@H](O)[C@H](O)[C@H]2O)c1 | 8.00 | 
CCOc1ccc(CCC(=O)c2c(N)cc(C)cc2O[C@@H]2O[C@H](CO)[C@@H](O)[C@H](O)[C@H]2O)cc1 | 5.89 | 
CCOc1ccc(CCC(=O)c2c(Cl)cccc2O[C@@H]2O[C@H](CO)[C@@H](O)[C@H](O)[C@H]2O)cc1 | < 5.77 | 
CC(C)c1cc(O)c(C(=O)CCc2ccc3c(c2)OCCO3)c(O[C@@H]2O[C@H](CO)[C@@H](O)[C@H](O)[C@H]2O)c1 | 7.70 | 
O=C(CCc1ccc2ccccc2c1)c1c(Cl)cccc1O[C@@H]1O[C@H](CO)[C@@H](O)[C@H](O)[C@H]1O | < 5.77 | 
O=C(CCc1ccc2c(c1)OCCO2)c1c(Cl)cccc1O[C@@H]1O[C@H](CO)[C@@H](O)[C@H](O)[C@H]1O | < 5.77 | 
